Experimental data published in ChEMBL document CHEMBL4368909, “Identification of Dihydrofuro[3,4- d]pyrimidine Derivatives as Novel HIV-1 Non-Nucleoside Reverse Transcriptase Inhibitors with Promising Antiviral Activities and Desirable Physicochemical Properties” (J Med Chem, 2019).

Key:
[1] = tested on: Human immunodeficiency virus 1; experiment: Antiviral activity against HIV1 NL4-3 infected in human TZM-bl cells after 2 days by luciferase-bright glo assay; type: functional, organism-based; details: Human immunodeficiency virus 1, NL4-3, TZM-bl, 48 h
[2] = tested on: TZM; experiment: Cytotoxicity against human TZM-bl cells after 4 days by XTT assay; type: cell-based; details: 96 h
[3] = Selectivity ratio of CC50 for human TZM-bl cells to EC50 for HIV1 NL4-3 infected in human TZM-bl cells; type: toxicity, cell-based; details: read-out: Ratio CC50/EC50
In short: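 The selectivity index is CC50/EC50 in TZM-bl cells against NL4-3. […] The highest concentration tested was 125 ng/mL.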

[4] = tested on: Human immunodeficiency virus 1; experiment: Antiviral activity against wild type HIV1 3B infected in human MT4 cells assessed as reduction in virus-induced cytopathic effect after 5 days by MTT assay; type: functional, organism-based; details: Human immunodeficiency virus 1, 3B, MT4, 120 h
[5] = tested on: Human immunodeficiency virus 1; experiment: Antiviral activity against HIV1 RES056 infected in human MT4 cells assessed as reduction in virus-induced cytopathic effect after 5 days by MTT assay; type: functional, organism-based; details: Human immunodeficiency virus 1, RES056, MT4, 120 h
[6] = tested on: MT4; experiment: Cytotoxicity against human MT4 cells after 5 days by MTT assay; type: cell-based; details: mt4, 120 h
[7] = biological target: Human immunodeficiency virus type 1 reverse transcriptase (Human immunodeficiency virus 1, UniProt Q72547); experiment: Inhibition of recombinant HIV1 reverse transcriptase using (DIG)-dUTP and biotin-labeled dNTPs as substrate after 1 hr by ELISA
[8] = tested on: Human immunodeficiency virus 2; experiment: Antiviral activity against HIV2 ROD infected in human MT4 cells assessed as reduction in virus-induced cytopathic effect after 5 days by MTT assay; details: Human immunodeficiency virus 2, ISOLATE ROD, MT4, 120 h
[9] = Selectivity ratio of CC50 for human MT4 cells to EC50 for HIV1 3B infected in human MT4 cells; type: toxicity, cell-based; details: read-out: Ratio CC50/EC50
[10] = Selectivity ratio of CC50 for human MT4 cells to EC50 for HIV1 RES056 infected in human MT4 cells; type: toxicity, cell-based; details: read-out: Ratio CC50/EC50

| Compound | EC50 [1] | CC50 [2] | selectivity ratio [3] | EC50 [4] | EC50 [5] | CC50 [6] | IC50 [7] | EC50 [8] | selectivity ratio [9] | selectivity ratio [10] |
| --- | --- | --- | --- | --- | --- | --- | --- | --- | --- | --- |
| Cc1cc(C#N)cc(C)c1Oc1nc(N[C@@H]2CCN(Cc3ccncc3)C2)nc2ccsc12 | 16 nM | > 273 nM | 17 | – | – | – | – | – | – | – |
| Cc1cc(C#N)cc(C)c1Oc1nc(N[C@@H]2CCN(Cc3ccc(C(N)=O)cc3)C2)nc2ccsc12 | 10.4 nM | – | 24 | – | – | – | – | – | – | – |
| Cc1cc(C#N)cc(C)c1Oc1nc(NC2CC3CCC(C2)N3Cc2ccncc2)nc2ccsc12 (stereo not given) | > 251 nM | > 251 nM | 1 | – | – | – | – | – | – | – |
| Cc1cc(C#N)cc(C)c1Oc1nc(NC2CCN(Cc3ccc(NS(C)(=O)=O)cc3)CC2)nc2c1CSC2 | – | – | – | 11.2 nM | 5240 nM | > 257000 nM | 140 nM | > 257000 nM | – | – |
| Cc1cc(C#N)cc(C)c1Oc1nc(NC2CC3CCC(C2)N3Cc2cccc(C(N)=O)c2)nc2ccsc12 (stereo not given) | > 232 nM | > 232 nM | 1 | – | – | – | – | – | – | – |
| Cc1cc(C#N)cc(C)c1Oc1nc(NC2CCCN(Cc3ccc(S(N)(=O)=O)cc3)CC2)nc2ccsc12 (stereo not given) | 2.2 nM | > 222 nM | – | – | – | – | – | – | – | – |
| Cc1cc(C#N)cc(C)c1Oc1nc(NC2CCN(Cc3ccc(S(C)(=O)=O)cc3)CC2)nc2c1SCCC2 | – | – | – | 3.9 nM | 98.3 nM | ≥ 3400 nM | – | > 3400 nM | – | – |
| Cc1cc(C#N)cc(C)c1Oc1nc(NC2CCN(Cc3ccc(S(N)(=O)=O)cc3)CC2)nc2c1CCCC2 | – | – | – | 6 nM | 667 nM | > 228000 nM | 84 nM | > 228000 nM | – | – |
| Cc1cc(C#N)cc(C)c1Oc1nc(N[C@H]2CCN(Cc3ccc(S(N)(=O)=O)cc3)C2)nc2ccsc12 | 104 nM | – | 2.2 | – | – | – | – | – | – | – |
| Cc1cc(C#N)cc(C)c1Oc1nc(NC2CCN(Cc3ccc([N+](=O)[O-])cc3)CC2)nc2c1SCCC2 | – | – | – | 8.6 nM | 604 nM | 4000 nM | – | > 4000 nM | 465 | 6.6 |
| Cc1cc(C#N)cc(C)c1Oc1nc(NC2CN(Cc3cccc(C(N)=O)c3)C2)nc2ccsc12 | 8.95 nM | > 257 nM | 29 | – | – | – | – | – | – | – |
| Cc1cc(C#N)cc(C)c1Oc1nc(NC2CCCN(Cc3ccc(C(N)=O)cc3)CC2)nc2ccsc12 (stereo not given) | > 237 nM | > 237 nM | 1 | – | – | – | – | – | – | – |
| Cc1cc(C#N)cc(C)c1Oc1nc(N[C@@H]2CCN(Cc3ccc(S(N)(=O)=O)cc3)C2)nc2ccsc12 | 8.69 nM | > 233 nM | 26 | – | – | – | – | – | – | – |
| Cc1cc(C#N)cc(C)c1Oc1nc(NC2CCN(Cc3ccc(C(N)=O)cc3)CC2)nc2c1CCC2 | – | – | – | 6.1 nM | 173 nM | – | 73 nM | 139000 nM | – | – |
| Cc1cc(C#N)cc(C)c1Oc1nc(N[C@@H]2CCN(Cc3ccc(S(C)(=O)=O)cc3)C2)nc2ccsc12 | 13.9 nM | – | 16 | – | – | – | – | – | – | – |
| Cc1cc(C#N)cc(C)c1Oc1nc(NC2CC3CCC(C2)N3Cc2ccc(S(C)(=O)=O)cc2)nc2ccsc12 (stereo not given) | > 217 nM | > 217 nM | 1 | – | – | – | – | – | – | – |
| Cc1cc(C#N)cc(C)c1Oc1nc(N[C@H]2CCN(Cc3cccc(C(N)=O)c3)C2)nc2ccsc12 | > 250 nM | > 250 nM | 1 | – | – | – | – | – | – | – |
| Cc1cc(C#N)cc(C)c1Oc1nc(NC2CCN(Cc3ccc(N)cc3)CC2)nc2c1CSC2 | – | – | – | 8.4 nM | 704 nM | > 257000 nM | 115 nM | 108000 nM | – | – |
| Cc1cc(C#N)cc(C)c1Oc1nc(NC2CCCN(Cc3ccncc3)CC2)nc2ccsc12 (stereo not given) | 31.7 nM | > 257 nM | 8 | – | – | – | – | – | – | – |
| Cc1cc(C#N)cc(C)c1Oc1nc(NC2CC3CCC(C2)N3Cc2ccc(S(N)(=O)=O)cc2)nc2ccsc12 (stereo not given) | > 217 nM | > 217 nM | 1 | – | – | – | – | – | – | – |

| Compound | EC50 [1] | CC50 [2] | selectivity ratio [3] | EC50 [4] | EC50 [5] | CC50 [6] | IC50 [7] | EC50 [8] | selectivity ratio [9] | selectivity ratio [10] |
| --- | --- | --- | --- | --- | --- | --- | --- | --- | --- | --- |
| Cc1cc(C#N)cc(C)c1Oc1nc(NC2CCN(Cc3ccc(C(N)=O)cc3)CC2)nc2c1CCCC2 | – | – | – | 6 nM | 291 nM | > 233000 nM | 51 nM | > 233000 nM | – | – |
| Cc1cc(C#N)cc(C)c1Oc1nc(N[C@H]2CCN(Cc3ccc(C(N)=O)cc3)C2)nc2ccsc12 | 55.7 nM | > 250 nM | 4.5 | – | – | – | – | – | – | – |
| Cc1cc(C#N)cc(C)c1Oc1nc(N[C@H]2CCN(Cc3ccncc3)C2)nc2ccsc12 | 16.7 nM | – | 16 | – | – | – | – | – | – | – |
| Cc1cc(C#N)cc(C)c1Oc1nc(NC2CCN(Cc3cccc(C(N)=O)c3)CC2)nc2c1SCC2 | – | – | – | 27.7 nM | 629 nM | – | 94 nM | > 223000 nM | – | – |
| Cc1cc(C#N)cc(C)c1Oc1nc(NC2CN(Cc3ccc(C(N)=O)cc3)C2)nc2ccsc12 | 4.76 nM | > 257 nM | 54 | – | – | – | – | – | – | – |
| Cc1cc(C#N)cc(C)c1Oc1nc(NC2CCN(Cc3ccc(C(N)=O)cc3)CC2)nc2c1SCCC2 | – | – | – | 3 nM | 93 nM | ≥ 44300 nM | – | > 44300 nM | – | – |
| Cc1cc(C#N)cc(C)c1Oc1nc(NC2CN(Cc3ccncc3)C2)nc2ccsc12 | 2.21 nM | > 282 nM | 128 | – | – | – | – | – | – | – |
| Cc1cc(C#N)cc(C)c1Oc1nc(NC2CN(Cc3ccc(S(C)(=O)=O)cc3)C2)nc2ccsc12 | 207 nM | > 240 nM | 1.1 | – | – | – | – | – | – | – |
| Cc1cc(C#N)cc(C)c1Oc1nc(N[C@@H]2CCN(Cc3cccc(C(N)=O)c3)C2)nc2ccsc12 | 41.3 nM | – | 6 | – | – | – | – | – | – | – |
| Cc1cc(C#N)cc(C)c1Oc1nc(NC2CCN(Cc3ccc(S(C)(=O)=O)cc3)CC2)nc2c1SCC2 | – | – | – | 5.9 nM | 46.6 nM | 11900 nM | 130 nM | 13500 nM | 2020 | 257 |
| Cc1cc(C#N)cc(C)c1Oc1nc(NC2CCCN(Cc3ccc(S(C)(=O)=O)cc3)CC2)nc2ccsc12 (stereo not given) | 9.98 nM | > 222 nM | 22 | – | – | – | – | – | – | – |
| Cc1cc(C#N)cc(C)c1Oc1nc(NC2CCN(Cc3cccc(C(N)=O)c3)CC2)nc2c1COC2 | – | – | – | 7.8 nM | 1030 nM | – | 91 nM | 209000 nM | – | – |
| Cc1cc(C#N)cc(C)c1Oc1nc(NC2CCN(Cc3ccncc3)CC2)nc2c1CCC2 | – | – | – | 1.8 nM | 54.7 nM | > 274000 nM | 73 nM | 138000 nM | – | – |
| Cc1cc(C#N)cc(C)c1Oc1nc(NC2CCN(Cc3ccncc3)CC2)nc2c1SCC2 | – | – | – | 2.6 nM | 46 nM | – | 112 nM | 15700 nM | – | – |
| Cc1cc(C#N)cc(C)c1Oc1nc(N[C@H]2CCN(Cc3ccc(S(C)(=O)=O)cc3)C2)nc2ccsc12 | 50.7 nM | > 234 nM | 4.6 | – | – | – | – | – | – | – |
| Cc1cc(C#N)cc(C)c1Oc1nc(NC2CN(Cc3ccc(S(N)(=O)=O)cc3)C2)nc2ccsc12 | 4.53 nM | > 240 nM | 53 | – | – | – | – | – | – | – |
| Cc1cc(C#N)cc(C)c1Oc1nc(NC2CCN(Cc3ccc(S(C)(=O)=O)cc3)CC2)nc2c1CCCC2 | – | – | – | 8 nM | 66.1 nM | > 266000 nM | 89 nM | ≥ 163000 nM | – | – |
| Cc1cc(C#N)cc(C)c1Oc1nc(NC2CCN(Cc3ccc([N+](=O)[O-])cc3)CC2)nc2c1COC2 | – | – | – | 7.4 nM | 511 nM | – | 92 nM | > 11100 nM | – | – |
| Cc1cc(C#N)cc(C)c1Oc1nc(NC2CCCN(Cc3cccc(C(N)=O)c3)CC2)nc2ccsc12 (stereo not given) | 10.3 nM | > 237 nM | 23 | – | – | – | – | – | – | – |
| Cc1cc(C#N)cc(C)c1Oc1nc(NC2CC3CCC(C2)N3Cc2ccc(C(N)=O)cc2)nc2ccsc12 (stereo not given) | > 232 nM | > 232 nM | 1 | – | – | – | – | – | – | – |
